Measurements: ChEMBL document CHEMBL2311442, “Identification of novel antimycobacterial chemical agents through the in silico multi-conformational structure-based drug screening of a large-scale chemical library” (Eur J Med Chem, 2013)
Calls of active or inactive are those of the source. The calls are words filed in the database; no cut-off is given here.

Assays:
[1] = tested on: Mycobacterium vanbaalenii; assay: Growth inhibition of Mycobacterium vanbaalenii at 50 uM after 18 hrs; format: functional; conditions: Mycolicibacterium vanbaalenii
Outline: (§1)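 Mycobacteria grown overnight or 2 days at 37 C, 300 rpm in 3.7% brain heart infusion broth; M. smegmatis diluted 8x before seeding. Diluted culture incubated with compound (M. vanbaalenii 50 uM, M. smegmatis 100 uM). Controls: 0.3% DMSO (negative), isoniazid (positive). A595 read at 4, 8, 18, 24 h. Mean ± SEM of four experiments; Dunnett's test.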

Escherichia coli [2] = assay: Toxicity against Escherichia coli BL21 at 50 uM after 24 hrs
Escherichia coli [3] = assay: Toxicity against Escherichia coli JM 109 at 50 uM after 24 hrs; format: organism-based; conditions: in vivo
MDCK = assay: Cytotoxicity against MDCK at 50 uM after 1 day by CCK8 assay; format: cell-based, Canis lupus familiaris; conditions: dog, 24 h
Outline: (§2)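 MDCK (5.0 x 10^3/well) and SH-SY5Y (1.5 x 10^4/well) in DMEM with 10% FBS, penicillin/streptomycin, 2 mM glutamine. Starved in 0.25% FBS (MDCK overnight, SH-SY5Y 2 days), then given compound at 50 uM in 0.25% FBS medium. Exposure: MDCK 1 day, SH-SY5Y 2 days. CCK-8 added, 3 h, WST-8 formazan A450. Isoniazid 50 uM control; mean ± SEM, n=4; Dunnett's test.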

[4] = Cytotoxicity against human SH-SY5Y at 50 uM after 2 days by CCK8 assay; format: cell-based; conditions: 48 h; outline: as §2
[5] = tested on: Mycobacterium vanbaalenii; assay: Antimycobacterial activity against Mycobacterium vanbaalenii incubated up to 24 hrs; format: functional, Mycolicibacterium vanbaalenii
Outline: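 M. vanbaalenii grown overnight or 2 days at 37 C, 300 rpm in 3.7% brain heart infusion broth, diluted, then incubated in medium with compound across a dose range. Growth read as A595 at 4, 8, 18 and 24 h; growth rate (%) taken from 24 h culture. IC50 from dose-response; mean ± SD, four independent experiments.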

[6] = tested on: Mycolicibacterium smegmatis; assay: Growth inhibition of Mycobacterium smegmatis at 100 uM after 24 hrs; format: functional, organism-based; outline: as §1
[7] = tested on: Mycobacterium vanbaalenii; assay: Growth inhibition of Mycobacterium vanbaalenii at 50 uM up to 24 hrs; format: functional; conditions: Mycolicibacterium vanbaalenii; outline: as §1
[8] = target: T1, Enoyl-[acyl-carrier-protein] reductase [NADH] (Mycobacterium tuberculosis, UniProt P9WGR1); assay: Inhibition of Mycobacterium tuberculosis InhA
T1 sequence (P9WGR1 whole entry): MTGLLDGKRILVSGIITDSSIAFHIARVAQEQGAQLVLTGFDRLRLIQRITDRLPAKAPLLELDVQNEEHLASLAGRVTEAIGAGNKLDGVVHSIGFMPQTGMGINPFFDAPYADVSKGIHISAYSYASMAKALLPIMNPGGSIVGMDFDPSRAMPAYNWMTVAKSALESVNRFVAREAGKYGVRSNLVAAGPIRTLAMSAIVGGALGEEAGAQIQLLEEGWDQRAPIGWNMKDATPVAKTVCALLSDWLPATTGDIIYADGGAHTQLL

Thymidylate kinase = target: T2, Thymidylate kinase (Mycobacterium tuberculosis, UniProt P9WKE1); assay: Inhibition of Mycobacterium tuberculosis thymidine monophosphate kinase
T2 sequence (P9WKE1 whole entry): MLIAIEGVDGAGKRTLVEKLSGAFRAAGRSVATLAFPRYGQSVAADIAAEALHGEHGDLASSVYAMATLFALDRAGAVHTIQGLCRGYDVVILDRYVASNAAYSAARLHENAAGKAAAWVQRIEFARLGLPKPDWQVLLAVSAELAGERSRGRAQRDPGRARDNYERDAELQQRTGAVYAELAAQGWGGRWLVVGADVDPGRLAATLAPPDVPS

Compound	growth inhibition (GI) [1]	IC50 [5] [µM]	growth inhibition (GI) [6]	growth inhibition (GI) [7]	other results
O=C(Oc1cccc2cccnc12)c1ccc(S(=O)(=O)c2ccc(Cl)cc2)cc1	Active	20	Active	Active	Activity (Escherichia coli [2]): Non-toxic; Activity (Escherichia coli [3]): Non-toxic; Activity (MDCK): Non-toxic; Activity [4]: Non-toxic
COc1ccc(-c2cc3ccccc3oc2=O)cc1NC(=O)COc1ccc(Cl)cc1C				inactive	
O=C(Nc1ccc(OCc2ccccc2)cc1)C1CCN(C(=O)c2ccc([N+](=O)[O-])cc2)CC1				inactive	
CCCCc1cc(=O)oc2cc(OCC(=O)OCC)c(Cl)cc12				inactive	
NC(=O)C1=CN([C@@H]2O[C@H](COP(=O)(O)OP(=O)(O)OC[C@H]3O[C@@H](n4cnc5c(N)ncnc54)[C@H](O)[C@@H]3O)[C@@H](O)[C@H]2O)C=C[C@H]1C(=O)c1ccncc1					Ki [8]: 0.00075 µM
CCc1cc(=O)oc2cc(OCC(=O)OCc3ccccc3)c(Cl)cc12	Active		inactive	Active	
COC(=O)COc1ccc(NC(=O)c2ccc(C(C)(C)C)cc2)cc1				inactive	
CCOc1ccc(NC(=O)CSc2nc3ccc(NC(=O)c4ccccc4C)cc3s2)cc1				inactive	
NNC(=O)c1ccncc1 [ISONIAZID]	Active	2.6	Active		
Cc1ccc(Nc2nc(Nc3ccc(C)cc3)nc(Sc3nnc(C)s3)n2)cc1	Active	22	Active	Active	Activity (Escherichia coli [2]): Non-toxic; Activity (Escherichia coli [3]): Non-toxic; Activity (MDCK): Toxic; Activity [4]: Toxic
CC(C)Oc1cccc(-c2cc(C(=O)NCCc3ccc(S(N)(=O)=O)cc3)c3ccccc3n2)c1	Active	15	Active	Active	Activity (Escherichia coli [2]): Non-toxic; Activity (Escherichia coli [3]): Non-toxic; Activity (MDCK): Non-toxic; Activity [4]: Non-toxic
CCCc1cc(=O)oc2cc(OCC(=O)OCc3ccccc3)c(Cl)cc12				inactive	
Cc1cn([C@H]2C[C@H](CN=[N+]=[N-])[C@@H](COP(=O)(O)O)O2)c(=O)[nH]c1=O					Ki (Thymidylate kinase): 10 µM
